# Screens from PubChem.
# mIAP inh – inhibitors of mouse IAP, primary screen, biochemical, luminescence, uHTS; intestinal alkaline phosphatase [Mus musculus]; purified mouse IAP, CDP-Star luminescence, 30 min; inhibition, % at 10 µM; 330,000 compounds, 0.2% hits; AID 2806, 2010;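 active = inhibition of at least 40% at 10 µM in the primary screen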;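 note: plate controls were DMSO with enzyme for no effect and no enzyme wells for full effect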
# hIAP inh – human IAP inhibitors, primary screen, biochemical, luminescence, uHTS. inhibition, % at 10 µM. purified IAP, CDP-Star luminescence, 30 min. 330,000 compounds, 0.12% hits. Intestinal-type alkaline phosphatase (Homo sapiens), P09923;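 active = inhibition reaching a set limit with compound at 10 µM in the primary screen, cut at about 35% in these data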;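 note: plate controls were DMSO wells with enzyme for no effect and no-enzyme buffer wells for full effect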
# Target sequence (P09923 whole entry, looked up): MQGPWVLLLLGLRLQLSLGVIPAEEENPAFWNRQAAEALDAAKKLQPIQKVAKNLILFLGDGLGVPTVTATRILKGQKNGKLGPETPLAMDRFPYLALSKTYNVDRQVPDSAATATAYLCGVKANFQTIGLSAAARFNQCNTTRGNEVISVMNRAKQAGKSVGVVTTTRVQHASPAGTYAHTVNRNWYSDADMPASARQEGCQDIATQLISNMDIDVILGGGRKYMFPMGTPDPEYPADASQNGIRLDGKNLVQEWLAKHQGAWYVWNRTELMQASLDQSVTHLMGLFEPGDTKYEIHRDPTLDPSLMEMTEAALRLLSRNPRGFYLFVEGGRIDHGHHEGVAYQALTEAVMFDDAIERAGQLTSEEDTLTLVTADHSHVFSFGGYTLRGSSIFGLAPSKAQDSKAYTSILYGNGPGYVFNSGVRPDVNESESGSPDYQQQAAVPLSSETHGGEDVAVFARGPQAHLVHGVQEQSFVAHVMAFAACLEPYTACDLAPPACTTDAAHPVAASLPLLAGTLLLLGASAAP
# bIAP inhibitor – bovine intestinal alkaline phosphatase inhibitors, primary screen, selectivity assay for TNAP inhibitor project, biochemical, bovine IAP, CDP-star luminescence. alkaline phosphatase, intestinal [Bos taurus]. purified bovine IAP, 30 min. inhibition, % at 20 µM. 190,000 tested, under 10 active. AID 1019, 2008;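 active = over 50% inhibition of intestinal alkaline phosphatase at 20 µM in the single-dose screen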
#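 System: purified bovine intestinal alkaline phosphatase (IAP) enzyme; Input: IAP diluted 1/65,000,000 in the well; Measured by: CDP-star luminescence signal; Compound dosing: 20 µM single dose; Incubation: 30 min reaction at room temperature.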
# hIAP act – human IAP activators, primary screen, biochemical, luminescence, uHTS; 330,000 compounds, 0.16% hits; activation factor at 10 µM; purified human IAP, CDP-Star luminescence, 30 min; active compounds read high; 1 = vehicle-only enzyme, 0 = enzyme-free background; Intestinal-type alkaline phosphatase (Homo sapiens), P09923;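 active = activation factor of the enzyme at least 2-fold when tested at 20 µM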
# bIAP activator – bovine intestinal alkaline phosphatase activators, primary screen, biochemical, bovine IAP, CDP-star luminescence. purified bovine IAP, 30 min; active compounds read high; fold of DMSO-control signal, blank-subtracted. AID 1016, 2008. 200,000 compounds, 0.17% hits. activation factor at 20 µM. alkaline phosphatase, intestinal [Bos taurus];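 active = activation factor of 2 or more at 20 µM, a signal rise over negative controls twice the positive control's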
# mIAP activ – activators of mouse IAP, primary screen, biochemical, luminescence, uHTS. activation factor at 10 µM. intestinal alkaline phosphatase [Mus musculus]. AID 2805, 2010. 330,000 compounds, 0.24% hits. muIAP, CDP-Star luminescence, 30 min; active compounds read high; 1 = vehicle-only enzyme signal, 0 = enzyme-free wells;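 active = activation factor of at least 2 at 20 µM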
#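 System: Mouse IAP enzyme | Also added: CDP-Star substrate | Dosing: Compounds dispensed in DMSO | Schedule: 30 min enzyme-substrate-compound incubation at room temperature | Technique: Chemiluminescence readout | Control set: DMSO-only wells and no-enzyme negative control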
# hIAP act conf – human IAP activators, confirmation, biochemical, luminescence, single concentration, uHTS hits | 880 compounds, 10% hits | shares compounds with hIAP act | activation (%Activity, negative = activation), % at 8.3 µM | purified IAP, CDP-Star luminescence, 30 min; active compounds read low;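 active = at least twofold enzyme activation in any of six single-dose repeats, which the averaged readout prints as negative percent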
# mIAP inh confirm – inhibitors of mouse IAP, confirmation, biochemical, luminescence, single concentration. shares compounds with mIAP inh. inhibition, % at 10 µM. purified mouse IAP, CDP-Star luminescence, 30 min. 11,000 compounds, 4.7% hits;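 active = inhibition of at least 40% at 10 µM in either of the two replicates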;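 note: plate controls were DMSO wells with enzyme for no effect and buffer wells lacking enzyme for full effect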
# Numbers without * were called inactive; · = not tested or not shown. Rows were chosen to be rich in hits. Some 0.72% of all compounds tested hit in one or more screens of this group.
SMILES,mIAP inh,hIAP inh,bIAP inhibitor,hIAP act,bIAP activator,mIAP activ,mIAP inh confirm,others
C/C=C1/C[N+]2(C)CCC34C(=C(C=O)[C@H]1C[C@@H]32)Nc1ccccc14 (some centres not stated),-9,-11,·,1.1,·,1.1,·,
N#CC(C#N)=Cc1ccc(O)c(O)c1,46*,33,·,0.67,·,0.54,66*,
COc1ccc(OC)c(N2C(=O)NC(=O)/C(=C\c3ccc([N+](=O)[O-])s3)C2=O)c1,28,16,-2,0.84,1,0.72,·,
CCN1C(=O)C(=Cc2ccc(C)s2)C(=O)N(CC)C1=S,11,9,13,0.91,0.9,0.89,·,
COC(=O)C1=C(c2ccc(OC(F)(F)F)cc2)C[C@@H]2CC[C@H]1N2C(=O)N1CCCC1,-3,-4,·,1,·,1,·,
O=C(O)Cn1cc(/C=C2\C(=O)NC(=O)N(Cc3ccco3)C2=O)c2ccccc21,57*,1,-8,0.99,1.1,0.43,58*,
C=C1C(O)[C@@H]2O[C@]3(CC[C@H](/C=C/C(C)[C@@H]4CC(C)=CC5(O[C@H](C[C@@](C)(O)C(=O)O)CCC5O)O4)O3)CC[C@H]2O[C@@H]1C(O)CC(C)[C@H]1OC2(CCCCO2)CCC1C (some centres not stated),-9,-1,·,1,·,1.1,·,
C[C@]12CCC3C(CC[C@H]4C[C@@H](O)CC[C@]34C)C1C[C@H](Br)[C@@H]2O (some centres not stated),-13,-15,·,1.2,·,1.1,·,
O=C1NC(=O)N(c2ccccc2)C(=O)/C1=C\c1ccc([N+](=O)[O-])s1,41*,2,·,0.98,·,0.59,53*,
C[C@]12CCC3C(CC[C@H]4C[C@H](O)CC[C@]34C)C1C[C@H](O)[C@@H]2O (some centres not stated),-7,12,·,0.88,·,1.1,·,
O=C(Nc1cccc(Cl)c1)OC1CN2CCC1CC2 (configuration not stated),-342,7,·,0.93,·,4.4*,·,
COC(=O)Cn1cc(/C=C2\C(=O)NC(=O)N(c3ccccc3)C2=O)c2ccccc21,2,37*,·,0.63,·,0.98,·,hIAP act conf=34
c1ccc2nc(N3CCNCC3)ccc2c1,-17,-5,·,1.1,·,1.2,·,
O=C1NC(=O)N(c2ccccc2)C(=O)/C1=C\c1ccc([N+](=O)[O-])o1,47*,-16,·,1.2,·,0.53,59*,
CC(C)(C)c1cc(C=C(C#N)C#N)cc(C(C)(C)C)c1O,24,20,·,0.8,·,0.76,·,
NS(=O)(=O)c1ccc(-c2ccc(C=C3C(=O)NC(=O)NC3=O)o2)cc1,64*,7,·,0.93,·,0.35,·,
CN1C(=O)NC(=O)/C(=C\c2ccc([N+](=O)[O-])o2)C1=O,44*,11,2,0.89,1,0.56,56*,
CN1C(=O)NC(=O)/C(=C/c2ccc([N+](=O)[O-])o2)C1=O,42*,12,·,0.88,·,0.58,42*,
Cc1ncc2n1-c1ccc(Cl)cc1C(c1ccccc1F)=NC2,-9,-2,·,1,·,1.1,·,
CCN(CC)c1ccc(/C=C2\C(=O)NC(=O)N(Cc3ccco3)C2=O)cc1,49*,5,14,0.95,0.9,0.51,53*,
O=C1NC(=O)N(Cc2ccc(F)cc2)C(=O)/C1=C\C=C\c1ccco1,59*,1,·,0.99,·,0.41,61*,
C[C@]12CCC(=O)C[C@H]1CC[C@@H]1[C@@H]2CC[C@]2(C)C(=O)CC[C@@H]12,-2,1,·,0.99,·,1,·,
CCN(CC)c1ccc(/C=C2/C(=O)NC(=O)N(CC3CCCO3)C2=O)cc1 (configuration not stated),3,9,1,0.91,1,0.97,·,
NS(=O)(=O)c1ccc(-c2ccc(C=C3C(=O)NC(=S)NC3=O)o2)cc1,78*,7,·,0.93,·,0.22,72*,
Nc1ncc([N+](=O)[O-])s1,43*,-17,·,1.2,·,0.57,·,
SMILES,mIAP inh,hIAP inh,bIAP inhibitor,hIAP act,bIAP activator,mIAP activ,mIAP inh confirm,others
Cc1ccc(/C=C2/C(=O)NC(=O)N(C)C2=O)cc1,1,-13,-5,1.1,1,0.99,·,
CNS(=O)(=O)c1ccc(-c2ccc(C=C3C(=O)NC(=O)NC3=O)o2)cc1,19,9,·,0.91,·,0.81,·,
C[C@]12CCC3C(CC[C@H]4C[C@H](O)CC[C@]34C)C1[C@@H](O)C[C@@H]2O (some centres not stated),0,15,·,0.85,·,1,·,
CN1C(=O)NC(=O)/C(=C/c2ccc([N+](=O)[O-])s2)C1=O,46*,0,·,1,·,0.54,45*,
CN1C(=O)C(=Cc2ccc(N3CCCCCC3)o2)C(=O)N(C)C1=S,43*,1,27,0.99,0.7,0.57,·,
O=c1ccc2c(O)c3ccoc3cc2o1,-6,11,·,0.89,·,1.1,·,
O=C1NC(=O)N(Cc2ccccc2)C(=O)/C1=C\c1ccco1,7,9,-14,0.91,1.1,0.93,·,
Cc1ccc(CN2C3CCCC2CC(NC(=S)NCc2ccccc2)C3)cc1 (configuration not stated),-353,-100,-320,2,4.2*,4.5*,-188,
O=C1NC(=S)NC(=O)C1=Cc1ccc(Br)s1,60*,-6,·,1.1,·,0.4,76*,
